This passage reports Ki, Activity and inhibition results from ChEMBL document CHEMBL4373685, “High affinity rigidified AT2 receptor ligands with indane scaffolds” (Medchemcomm, 2019).

As a reminder, the Ki is a dissociation constant, usually derived from enzyme kinetics or from competition with a known ligand. The low end stands for higher affinity, the high end for lower affinity.

Activity calls are given as the source filed them. No cut-off for these calls is given here.

Assay [1] in a line: Displacement of [125I]-Ang2 from AT2 receptor in porcine uterine myometrial membranes after 1.5 hrs by gamma scintillation gamma scintillation counting analysis. The arrangement: species or system Sus scrofa. In short, it runs like this:
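Pig uterine myometrial membranes (10 mg original tissue per tube) with 1 μM losartan to block AT1. Incubated 25 °C for 1.5 h, then filtered and counted by γ-counter. Nonspecific binding with 1 μM Ang II.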

Assay [2] relates to NG108-15. The assay is described as follows: Agonist activity at AT2 receptor in mouse/rat NG108-15 cells assessed as neurite growth at 10 nM after 3 days by phase contrast microscopic analysis. It is filed as cell-based. In short, it runs like this:
(§1)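 NG108-15 neuroblastoma x glioma cells, passages 18–25, in DMEM with 10% FBS and HAT at 37 °C, 7% CO2. Seeded at 3.6 × 10^4 cells per 35 mm dish. Dosed once daily for 3 days starting 24 h after plating; where used, 10 μM PD 123319 was added 30 min before compound. On day 4, phase-contrast micrographs were taken. Cells with a neurite longer than the cell body were scored as % of at least 400 cells. Three independent experiments in duplicate, two-way ANOVA.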

Assay [3] has as its system NG108-15. Put plainly: Agonist activity at AT2 receptor in mouse/rat NG108-15 cells assessed as neurite growth at 10 nM after 3 days in presence of PD123319 by phase contrast microscopic analysis. It is filed as cell-based. The procedure, abridged:
as §1

Assay [4] relates to NG108-15. The assay is described as follows: Antagonist activity at AT2 receptor in mouse/rat NG108-15 cells assessed as inhibition of angiotensin-2 induced neurite growth at 100 nM after 3 days in presence of angiotensin-2 by phase contrast microscopic analysis. It is filed as cell-based. The procedure, abridged: (§2)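 NG108-15 cells seeded at 3.6 × 10^4 per 35 mm dish. Compound given once daily for 3 days, starting 24 h after plating, 30 min before 100 nM Ang II. On day 4, phase-contrast micrographs were taken. Cells bearing a neurite longer than the cell body were counted as % of at least 400 cells. Three independent experiments in duplicate, two-way ANOVA.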

For assay [5], the system named is NG108-15. Put plainly: Antagonist activity at AT2 receptor in mouse/rat NG108-15 cells assessed as inhibition of angiotensin-2 induced neurite growth at 10 nM after 3 days in presence of angiotensin-2 by phase contrast microscopic analysis. It is filed as cell-based. In short, it runs like this:
as §2

With `CCCCOC(=O)NS(=O)(=O)c1ccc2c(c1-c1ccc(Cn3ccnc3)cc1)CCC2C(C)C` (single isomer, unassigned; (-)) [listing 1 of 2 here], affinity in assay [1] was put at a Ki of 127 nM.

Compound `CCCCOC(=O)NS(=O)(=O)c1cc2c(cc1-c1ccc(Cn3ccnc3)cc1)CCC2C(C)C` (single isomer, unassigned; (+)) [listing 1 of 2 here] came in with a Ki in assay [1] of 2.2 nM.

On to `CCCCOC(=O)NS(=O)(=O)c1ccc2c(c1-c1ccc(Cn3ccnc3)cc1)CCC2C(C)C` (single isomer, unassigned; (-)) [listing 2 of 2 here], for which the result in the assay on NG108-15 [2] was Active. The result in the assay with NG108-15 [3] was inactive.

In the case of `CCCCOC(=O)NS(=O)(=O)c1cc2c(cc1-c1ccc(Cn3ccnc3)cc1)CCC2C(C)C` (single isomer, unassigned; (-)) [listing 1 of 2 here], in assay [1], the inhibition constant (Ki) was 5.9 nM. That is a single-digit nanomolar value.

As to `CCCCOC(=O)NS(=O)(=O)c1ccc2c(c1-c1cccc(Cn3ccnc3)c1)CCC2C(C)C` (single isomer, unassigned; (-)) [listing 1 of 2 here], the inhibition result in the assay with NG108-15 [4] and with NG108-15 [5] was “Active” throughout.

In assay [1], `CCCCOC(=O)NS(=O)(=O)c1ccc2c(c1-c1cccc(Cn3ccnc3)c1)CCC2C(C)C` (stereo in doubt; 8b) [listing 1 of 2 here] yielded an inhibition constant Ki of 53.5 nM.

As to `CCCCOC(=O)NS(=O)(=O)c1cc2c(cc1-c1cccc(Cn3ccnc3)c1)CCC2C(C)C` (single isomer, unassigned; (+)) [listing 1 of 2 here], the affinity in assay [1] corresponds to a Ki of 3.2 nM. Against the preceding compound, the Ki is about 17-fold lower.

Regarding `CCCCOC(=O)NS(=O)(=O)c1cc2c(cc1-c1ccc(Cn3ccnc3)cc1)CCC2C(C)C` (single isomer, unassigned; (+)) [listing 2 of 2 here], the outcome in the assay with NG108-15 [2] was Active. Besides, in the assay on NG108-15 [3], the outcome was inactive.

In turn, `CCCCOC(=O)NS(=O)(=O)c1ccc2c(c1-c1cccc(Cn3ccnc3)c1)CCC2C(C)C` (single isomer, unassigned; (-)) [listing 2 of 2 here] came in with a Ki in assay [1] of 223 nM. This lies in the sub-micromolar range.

As to `CCCCOC(=O)NS(=O)(=O)c1ccc2c(c1-c1ccc(Cn3ccnc3)cc1)CCC2C(C)C` (single isomer, unassigned; (+)) [listing 1 of 2 here], the inhibition entry in the assay with NG108-15 [4] and with NG108-15 [5] was “Active” throughout.

On to `CCCCOC(=O)NS(=O)(=O)c1cc2c(cc1-c1cccc(Cn3ccnc3)c1)CCC2C(C)C` (single isomer, unassigned; (+)) [listing 2 of 2 here], for which the inhibition result with NG108-15 [4] and with NG108-15 [5] was “Active” in each case.

With `CCCCOC(=O)NS(=O)(=O)c1ccc2c(c1-c1cccc(Cn3ccnc3)c1)CCC2C(C)C` (stereo in doubt; 8b) [listing 2 of 2 here], the inhibition result in the assay with NG108-15 [4] and in the assay with NG108-15 [5] was “Active” throughout.

Take `CCCCOC(=O)NS(=O)(=O)c1cc2c(cc1-c1cccc(Cn3ccnc3)c1)CCC2C(C)C` (single isomer, unassigned; (-)) [listing 1 of 2 here]: in the assay on NG108-15 [2], the outcome was Active. Also, the outcome in the assay with NG108-15 [3] was inactive.

Consider `CCCCOC(=O)NS(=O)(=O)c1cc2c(cc1-c1ccc(Cn3ccnc3)cc1)CCC2C(C)C` (single isomer, unassigned; (-)) [listing 2 of 2 here], for which, in the assay with NG108-15 [2], the result was Active. Besides, in the assay with NG108-15 [3], the outcome was inactive.

Consider `CCCCOC(=O)NS(=O)(=O)c1ccc2c(c1-c1ccc(Cn3ccnc3)cc1)CCC2C(C)C` (single isomer, unassigned; (+)) [listing 2 of 2 here], for which the Ki in assay [1] turned out to be 2.8 nM. This counts as single-digit nanomolar.

`CCCCOC(=O)NS(=O)(=O)c1cc2c(cc1-c1cccc(Cn3ccnc3)c1)CCC2C(C)C` (single isomer, unassigned; (-)) [listing 2 of 2 here] returned an inhibition constant Ki in assay [1] of 7 nM. This Ki is about 2.5-fold higher than that of the compound before.
